Legend:
[1] = test system: NSO mouse myeloma cells (Mus musculus); experiment: Cytotoxicity required to inhibit cell proliferation by 50% (tritiated thymidine incorporation in proliferating NSO mouse myeloma cells)
[2] = Minimum toxic concentration required to cause a microscopically detectable alteration of normal cell morphology of MDCK cells; conditions: Sendai virus, read-out: MTC
MDCK = experiment: Inhibitory activity against Parainfluenza 1 (Sendai) virus (PIV) in MDCK cells; type: functional; conditions: Canis lupus familiaris, read-out: ED50 (the source's name)
In short: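 Confluent MDCK monolayers infected with Sendai virus (10 HAU/10⁵ cells) and allowed to adsorb for 1 h at 37 °C. Inoculum removed, cells washed three times with PBS, then given fresh medium with 2% FCS. Compounds added after adsorption at several dilutions and kept until the end. Supernatants harvested at different times after challenge and titrated as hemagglutinin units. ED₅₀ derived from these titres.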

Q: Which results are given for `CCCOc1nc(CC2(c3ccccc3)CCCO2)cc(=O)n1C` (stereo unspecified)?
A: CC50 [1]: 170 µM; MCC [2]: 305 µM; EC50 (MDCK): 152 µM

Q: With `CCCCOc1nc(CC2CCCO2)cc(=O)n1C` (stereo unspecified) as the compound, how does the CC50 [1] read?
A: 579 µM

Q: And the MCC [2]?
A: 376 µM

Q: And the EC50 (MDCK)?
A: 195 µM

Q: Which CC50 [1] does the source give for `Cn1c(CC23CCC[C@H]2O3)cc(=O)n(C)c1=O` (stereo partly specified) here?
A: 8.4 µM

Q: And the MCC [2]?
A: > 0.84 µM

Q: With `CCCCOc1nc(CC2(C)CCCO2)cc(=O)n1C` (stereo unspecified) as the compound, how does the CC50 [1] read?
A: 1080 µM

Q: What about the MCC [2] of the same compound?
A: 373 µM

Q: What about the EC50 (MDCK) of the same compound?
A: 186 µM

Q: Which results are given for `CCCOc1nc(CC2(C)CCCO2)cc(=O)n1C` (stereo unspecified)?
A: CC50 [1]: 860 µM; MCC [2]: > 376 µM; EC50 (MDCK): 187 µM

Q: Which CC50 [1] does the source give for `COc1nc(CC2CCCO2)cc(=O)n1C` (stereo unspecified) here?
A: 1220 µM

Q: What about the MCC [2] of the same compound?
A: 446 µM

Q: What about the EC50 (MDCK) of the same compound?
A: > 446 µM

Q: Which CC50 [1] does the source give for `C[C@H]1O[C@@]1(C)Cc1cc(=O)n(C)c(=O)n1C` here?
A: 89 µM

Q: What about the MCC [2] of the same compound?
A: > 2 µM

Q: Which CC50 [1] does the source give for `C[C@@H]1O[C@@]1(C)Cc1cc(=O)n(C)c(=O)n1C` here?
A: 89 µM

Q: And the MCC [2]?
A: > 2 µM

Q: Which CC50 [1] does the source give for `Cn1c(CC2(C)CO2)cc(=O)n(C)c1=O` (stereo unspecified) here?
A: 4 µM

Q: What about the MCC [2] of the same compound?
A: 0.48 µM

Q: What does the source list for `Cn1c(CC2(C(C)(C)C)CO2)cc(=O)n(C)c1=O` (stereo unspecified)?
A: CC50 [1]: 7.9 µM; MCC [2]: > 0.79 µM

Q: Which results are given for `Cn1c(CC2(c3ccccc3)CO2)cc(=O)n(C)c1=O` (stereo unspecified)?
A: CC50 [1]: 3.7 µM; MCC [2]: 0.37 µM

Q: Which results are given for `Cn1c(C[C@]2(C)CCCO2)cc(=O)n(C)c1=O`?
A: CC50 [1]: 1380 µM; MCC [2]: > 223 µM; EC50 (MDCK): 1.11 µM

Q: Which results are given for `Cn1c(C[C@]2(c3ccccc3)CCCO2)cc(=O)n(C)c1=O`?
A: CC50 [1]: 547 µM; MCC [2]: > 333 µM; EC50 (MDCK): 116 µM

Q: For `Cn1c(C[C@@H]2CCCO2)cc(=O)n(C)c1=O`, which CC50 [1] is on record?
A: 1220 µM

Q: What about the MCC [2] of the same compound?
A: 446 µM

Q: What about the EC50 (MDCK) of the same compound?
A: 338 µM

Q: For `CCCOc1nc(CC23CCCC[C@H]2O3)cc(=O)n1C` (stereo partly specified), which CC50 [1] is on record?
A: > 352 µM

Q: And the MCC [2]?
A: > 352 µM

Q: With `Cn1c([C@H]2O[C@@H]2c2ccccc2)cc(=O)n(C)c1=O` as the compound, how does the CC50 [1] read?
A: > 380 µM

Q: What about the MCC [2] of the same compound?
A: 380 µM

Q: And the EC50 (MDCK)?
A: 193 µM

Q: For `Cn1c(OC2CCCCC2)nc(CC2(C)CCCO2)cc1=O` (stereo unspecified), which CC50 [1] is on record?
A: 816 µM

Q: What about the MCC [2] of the same compound?
A: 326 µM

Q: What about the EC50 (MDCK) of the same compound?
A: 164 µM

Q: What does the source list for `Cn1c(CC23CCCC[C@@H]2O3)cc(=O)n(C)c1=O` (stereo partly specified)?
A: CC50 [1]: 40 µM; MCC [2]: > 2 µM; EC50 (MDCK): > 2 µM

Q: What does the source list for `CCCCOc1nc(CC2(c3ccccc3)CCCO2)cc(=O)n1C` (stereo unspecified)?
A: CC50 [1]: 90 µM; MCC [2]: 292 µM; EC50 (MDCK): 146 µM

Q: With `CCCOc1nc(CC2CCCO2)cc(=O)n1C` (stereo unspecified) as the compound, how does the CC50 [1] read?
A: 1020 µM

Q: What about the MCC [2] of the same compound?
A: 397 µM

Q: What about the EC50 (MDCK) of the same compound?
A: 300 µM

Q: Which results are given for `COc1nc(CC2(c3ccccc3)CCCO2)cc(=O)n1C` (stereo unspecified)?
A: CC50 [1]: 130 µM; MCC [2]: 383 µM; EC50 (MDCK): 166 µM

Q: For `CCCOc1nc(CC2(C)CCCO2)cc(OC)n1` (stereo unspecified), which CC50 [1] is on record?
A: 375 µM

Q: And the MCC [2]?
A: > 305 µM

Q: What about the EC50 (MDCK) of the same compound?
A: 267 µM

Q: For `COc1nc(CC2(c3ccccc3)CO2)cc(=O)n1C` (stereo unspecified), which CC50 [1] is on record?
A: > 360 µM

Q: What about the MCC [2] of the same compound?
A: 735 µM

Q: And the EC50 (MDCK)?
A: 0.37 µM

Q: Which CC50 [1] does the source give for `COc1nc(CC2(C)CCCO2)cc(=O)n1C` (stereo unspecified) here?
A: 1620 µM

Q: And the MCC [2]?
A: 893 µM

Q: What about the EC50 (MDCK) of the same compound?
A: 893 µM

Q: Which CC50 [1] does the source give for `Cn1c(C2OC2(C)c2ccccc2)cc(=O)n(C)c1=O` (stereo unspecified) here?
A: 7.3 µM

Q: What about the MCC [2] of the same compound?
A: > 0.81 µM

Q: For `CCCOc1nc(CC2(c3ccccc3)CO2)cc(=O)n1C` (stereo unspecified), which CC50 [1] is on record?
A: > 330 µM

Q: What about the MCC [2] of the same compound?
A: 330 µM

Q: For `Cn1c(OC2CCCCC2)nc(CC2(c3ccccc3)CO2)cc1=O` (stereo unspecified), which CC50 [1] is on record?
A: > 294 µM

Q: What about the MCC [2] of the same compound?
A: 294 µM

Q: With `CC1O[C@]1(C)Cc1cc(=O)n(C)c(OC2CCCCC2)n1` (mixture of isomers) as the compound, how does the CC50 [1] read?
A: > 342 µM

Q: And the MCC [2]?
A: 342 µM

Q: What does the source list for `Cn1c([C@H]2O[C@H]2c2ccccc2)cc(=O)n(C)c1=O` (racemic)?
A: CC50 [1]: 7.7 µM; MCC [2]: > 0.8 µM; EC50 (MDCK): 0.38 µM
